Screening data: PubChem, several laboratories
The list is not random: actives were taken first. Their share in the collection is about 4.2%.
KCNQ1 block – inhibitors of human KCNQ1 potassium channel | 1.3% of 310,000 active | CHO-K1 KCNQ1, FluxOR thallium flux fluorescence; stronger effect = higher value | P51787 | B-score at 10 µM;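 active = compounds whose thallium flux B-score, printed positive for inhibition, exceeds three library SD while starting fluorescence stays within three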;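 also: channel opened by potassium depolarization with thallium stimulus after 20 min compound exposure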
Mot1-301 SUMO – SUMOylation pathway inhibition by Mot1-301 growth rescue; 1% of 320,000 active; AID 2716; S. cerevisiae Mot1-301 growth rescue, ATP luminescence, 38.5C; percent above DMSO median, 100 means doubled; growth rescue, % at 18.8 µM;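 active = every valid replicate shows activation above 250% relative to neutral control wells; inactive = the rest, any valid replicate at or below 250%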;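 also: OY570 slx delta 5 strain wells were the positive control but not used for scaling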
KCC2 mod – modulators of human KCC2 chloride dependent transport | Q9H2X9 | KCC2 cells, thallium flux FluoZin-2 fluorescence | B-score of Tl+ flux slope (higher = more flux/activation; lower = inhibition) at 10 µM | 2.2% of 190,000 active;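 active = thallium flux slope and its plate-corrected score both differing from the plate sample mean at a set confidence after two filtering rounds, in either direction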;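 also: slope of fluorescence scaled to starting intensity during 10 to 20 s after thallium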
AI-2 QS mod – modulators of Vibrio harveyi AI-2 quorum sensing system; Vibrio harveyi JMH597 AI-2 luminescence/OD600 ratio, 9 h; stronger effect = lower value; strain lacks LuxN and CqsS sensors; 0 = neutral-control median; activity change, % at 7.5 µM; 0.4% of 300,000 active; AID 2094; in the data active = activity change below about -75%, passing the limit was not always enough;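 also: luminescence divided by OD600 gain over 9 h not by final OD600 alone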
hERG protect – compounds protecting human hERG from proarrhythmic drug block | 0.51% of 310,000 active | Q12809 | AID 1511 | activation (rescue from dofetilide block), less the hit threshold, % at 10 µM | CHO-hERG, FluxOR thallium flux, dofetilide IC70 present;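 active = activation above the mean of controls blocked by dofetilide plus 5 SD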;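 also: thallium influx through hERG after potassium depolarization seen as dye fluorescence rise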
KCNQ1 act – human KCNQ1 channel potentiation or activation | AID 2648 | 0.35% of 310,000 active | CHO-K1 KCNQ1, thallium flux FluxOR fluorescence; stronger effect = higher value | P51787 | B-score at 10 µM;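 active = fluorescence ratio B-score, a plate-corrected score, at least three library SD, with initial intensity B-score within 5 SD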
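Medium – assay buffer, equal DMSO in all wells · Material – CHO-K1 cell line with stable KCNQ1 potassium channel expression · Signal – kinetic FluxOR thallium fluorescence, 10-s 1-Hz baseline, 110-s post-stimulus read · Compound – single concentration per compound, DMSO matched to controls · Schedule – 37 °C overnight plating, 90-min dark dye load, 20-min compound pretreatment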
The depositor's hits bear a star; i = inactive; / = not tested or not shown.

SMILES	KCNQ1 block	Mot1-301 SUMO	KCC2 mod	AI-2 QS mod	hERG protect	KCNQ1 act
CCN(CC)CCN(C(=O)c1ccc2c(c1)CCCC2)c1nc2c(C)cccc2s1	8*	11	/	5	-14	i
CCOC(=O)/C(C#N)=C\C=C1C=CN(C)C=C1	8*	-10	i	9	-15	i
O=C1C(Cl)=C(NCc2cccnc2)C(=O)c2ccccc21	9*	21	/	-18	-17	i
COc1cc(OC)c2c(-c3ccccc3)cc(=O)oc2c1	i	319*	-0.69	30	-8	i
Cc1nc2ccccc2nc1N1CCOCC1	i	-2	-0.39	-8	-1	i
N=C1/C(=C\c2coc3ccccc3c2=O)C(=O)N=C2SC(c3ccncc3)=NN12	16*	-27	i	70	-50	i
N#CC(C#N)=C1C=C2C=C(N3CCOCC3)CCC2CC1 (stereo not drawn)	6*	/	i	23	-28	i
CSc1ncccc1C(=O)OCC(=O)NCc1ccc2c(c1)OCO2	i	294*	-0.66	23	-3	i
COCCCN(C(=S)Nc1cc(Cl)cc(Cl)c1)C(C)c1ccccn1 (stereo not drawn)	8*	-9	-1.5	19	-8	i
O=C(NCc1cccc(Br)c1)C1CC(c2ccccc2C(F)(F)F)=NO1 (stereo not drawn)	i	-6	-1.1	24	-9	i
O=C(Nc1ccc(F)cc1F)N1CCN(c2ncccn2)CC1	i	-8	0.27	17	-10	i
CN(C(=S)Nc1ccc(SC(F)F)cc1)C(c1ccccc1)c1ccccc1	10*	-4	/	6	-11	i
O=C(O)[C@H]1CCCC[C@H]1C(=O)Nc1ccc(S(=O)(=O)N2CCCCC2)cc1	i	8	/	8	-8	i
C[n+]1c2n(c3ccccc31)N=C(c1ccc(-c3ccccc3)cc1)CS2	12*	7	-0.7	10	-25	i
Cc1ccc(N(CC(=O)NC2CCCC2)C(=O)CCCC(=O)Nc2ccccn2)cc1C	i	-2	/	29	-9	i
O=C(NNc1cccc(Cl)n1)c1cccnc1Cl	i	-3	0.41	10	-8	i
O=C(Nc1ccccc1F)NC1CC1	i	/	-1.7	17	5.8*	i
Cc1ccc(NC(=S)NNC(=O)c2cccc([N+](=O)[O-])c2)cc1Cl	8*	230	-1.8	66	-14	i
O=C(N/N=C/c1ccc([N+](=O)[O-])o1)c1ccc2c(c1)OCO2	i	-18	/	-101*	-11	i
CCCn1c(=O)c(C(=O)NNC(=O)c2ccccc2Cl)c(O)c2ccccc21	i	35	/	9	-10	i
CC(=O)c1cc2c(cc1NC(=O)Cn1cnc3ccccc3c1=O)OCO2	/	-22	/	/	/	/
Cc1cccc2cc3c(nc12)SC(=NCC1CCCO1)N(Cc1ccco1)C3 (stereo not drawn)	i	-14	1.3	1	-8	i
O=C(Nc1ccc(Cl)c(Cl)c1)c1ccc(Cl)c(Cl)c1	7*	-6	-0.63	5	-7	i
O=C(Cc1cccc2ccccc12)NCCc1ccccc1	i	-3	/	4	-10	i
O=S(=O)(NC1CCCCC1Oc1ccccc1)c1ccc(Cl)cc1 (stereo not drawn)	i	56	-0.021	-1	-9	i
COc1ccccc1-n1cnnc1SCC(=O)Nc1nc(C)c(Cl)cc1Cl	i	-16	-1.4	7	-4	i
O=C(Cn1c(=O)n(Cc2ccco2)c(=O)c2c3c(sc21)CCCCC3)Nc1ccccc1	6*	-5	-0.75	10	1	i
O=C(NCC(O)c1ccc2ccccc2c1)c1c(F)cccc1F (stereo not drawn)	i	385	/	-75*	0	i
